Experiment [1] relates to Escherichia coli. The experiment in a line: Antimicrobial activity against Escherichia coli by agar diffusion method. The format is functional. In outline: (§1)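 Test substance dissolved in acetone at 1 mg/mL, and 50 µL (50 µg) applied to a sterile 9 mm filter disk. Disk placed on NB agar, then sprayed with a suspension of the test bacterium (E. coli Gram-negative; B. megaterium Gram-positive). Acetone run as a solvent control.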

Experiment [2] relates to Microbotryum violaceum. As to the kind of experiment: Antimicrobial activity against Microbotryum violaceum by agar diffusion method. The format is functional. In short, it runs like this: (§2)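 Test substance dissolved in acetone at 1 mg/mL, and 50 µL (50 µg) pipetted onto a sterile 9 mm filter disk. Disk laid on MPY agar, then sprayed with a suspension of the fungus M. violaceum or the alga C. fusca. Acetone tested as a solvent control.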
Background: In agar diffusion tests the substance spreads into inoculated agar from a disc or well.

In experiment [3] the test system is Priestia megaterium. The experiment in a line: Antimicrobial activity against Bacillus megaterium by agar diffusion method. The format is functional. In short, it runs like this: as §1
The test system of experiment [4] is [Chlorella] fusca. As to the kind of experiment: Antimicrobial activity against Chlorella fusca by agar diffusion method. The class given is functional, Scenedesmus fuscus. In short, it runs like this: as §2

As to `COc1cc2c(c(O)c1OC)C(=O)O[C@@H]1C[C@H](C[C@H](C)O)O[C@H]21`, the “inhibition zone (IZ)” value was 8 mm in experiment [1], 9 mm in experiment [2], 6 mm in experiment [3] and 10 mm in experiment [4].

For the compound `COc1cc2c(c(O)c1OC)C(=O)O[C@@H]1C[C@H](C[C@@H](C)O)O[C@H]21`, the “inhibition zone (IZ)” value in experiment [1] worked out at 0 mm; in experiment [2], 7 mm; in experiment [3] it was 0 mm; in experiment [4] it was 6 mm.

`CCC[C@@H](O)C[C@H]1OC(=O)c2c(cc(OC)c(OC)c2O)[C@H]1O`: the “inhibition zone (IZ)” value in experiment [1] is listed as 10 mm; in experiment [2], 9 mm; in experiment [3], 7 mm; in experiment [4], 10 mm.

For `C[C@@H]1C[C@@H]([C@H](O)CC2CC(=O)NC(=O)C2)C(=O)[C@@H](C)C1` [CYCLOHEXIMIDE], the “inhibition zone (IZ)” value is listed as 0 mm in experiment [1], 35 mm in experiment [2], 0 mm in experiment [3] and 50 mm in experiment [4].

As to `CCC[C@H]1C[C@H]2OC(=O)c3c(cc(OC)c(OC)c3O)[C@H]2O1` [MONOCERIN], the “inhibition zone (IZ)” value in experiment [1] stood at 10 mm; in experiment [2] it was 23 mm; in experiment [3] it was 6 mm; in experiment [4], 8 mm.

With `CN(C)[C@@H]1C(O)=C(C(N)=O)C(=O)[C@@]2(O)C(O)=C3C(=O)c4c(O)cccc4[C@@](C)(O)[C@H]3C[C@@H]12` [TETRACYCLINE], the “inhibition zone (IZ)” value in experiment [1] is reported as 18 mm; in experiment [2], 10 mm; in experiment [3], 18 mm; in experiment [4] it was 0 mm.

Turning to NYSTATIN, the inhibition zone (IZ) amounted to 0 mm in experiment [1], 0 mm in experiment [2], 0 mm in experiment [3] and 20 mm in experiment [4] (Scenedesmus fuscus).

The values are drawn from ChEMBL document CHEMBL1157419, “Bioactive isocoumarins isolated from the endophytic fungus Microdochium bolleyi” (2008).
